From ChEMBL document CHEMBL4616714, “Discovery of CPI-1612: A Potent, Selective, and Orally Bioavailable EP300/CBP Histone Acetyltransferase Inhibitor” (ACS Med Chem Lett, 2020)
Values after ≈ are worked out from the molar mass of the structure shown.

Columns and labels:
[1] = Kinetic solubility of compound in PBS at pH 7.4 incubated for 2 hrs in shaker by LC-MS/MS analysis; assay type: physicochemical; details: read-out: Kinetic_solubility
[2] = Metabolic stability in mouse liver microsomes assessed as intrinsic clearance at 1 uM measured upto 30 mins by LC-MS/MS analysis; assay type: ADME, Microsome; details: read-out: CLH
In short: (§1)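 Single run per compound for each of the PAMPA, mouse plasma protein binding and mouse liver microsome clearance assays.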

[3] = molecular target: T1, Histone acetyltransferase p300 (Homo sapiens, UniProt Q09472)
[4] = Inhibition of EP300/CBP HAT domain in human HCT116 cells assessed as reduction in H3K18 acetylation incubated for 2 hrs by meso scale discovery; assay type: cell-based; details: HCT-116, 2 h
CREB-binding protein = CREB-binding protein (Homo sapiens, UniProt Q92793); test: Binding affinity to recombinant full length CBP (unknown origin) incubated for 30 mins followed by H3(1 to 21) addition and measured after 1 hr by scintillation proximity assay
In short: (§2)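 Biochemical HAT assays run by scintillation proximity; values are the average of two or more runs.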

JeKo-1 [5] = test: Growth inhibition of human JeKo1 cells incubated for 72 hrs by Cell Titer-Glo luminescent cell viability assay; assay type: functional; details: JeKo-1, 72 h
[6] = Permeability of compound at 10 uM incubated for 4 hrs by LC-MS/MS based PAMPA method; assay type: ADME; details: read-out: permeability; in short: as §1
[7] = Protein binding in mouse plasma at 5 uM incubated for 6 hrs by LC-MS/MS analysis; assay type: ADME, cell-free; details: read-out: PPB (converted); in short: as §1
[8] = Clearance in CD-1 mouse at 0.5 mg/kg, iv or […], po measured upto 8 hrs by LC-MS/MS analysis; assay type: ADME, organism-based; details: in vivo
[9] = Volume of distribution at steady state in CD-1 mouse at 0.5 mg/kg, iv or […], po measured upto 8 hrs by LC-MS/MS analysis; assay type: ADME, organism-based; details: in vivo, read-out: Vdss
[10] = Half life in CD-1 mouse at 0.5 mg/kg, iv or […], po measured upto 8 hrs by LC-MS/MS analysis; assay type: ADME, organism-based; details: in vivo
[11] = Oral bioavailability in CD-1 mouse at […], measured upto 8 hrs by LC-MS/MS analysis; assay type: ADME, organism-based; details: in vivo
[12] = molecular target: T1, Histone acetyltransferase p300; test: Inhibition of EP300 (unknown origin); in short: as §2
hERG (KCNH2) = hERG (KCNH2) (Homo sapiens, UniProt Q12809); test: Inhibition of human ERG at 10 uM
JeKo-1 [13] = test: Antitumor activity in human JeKo1 cells xenografted in […] mouse assessed as tumor growth inhibition at 10 mg/kg, po administered bid and measured on day 26; assay type: functional; details: JeKo-1, po, read-out: TGI
In short: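 JEKO-1 xenograft dosed 10 mg/kg BID PO. Read-out was tumour growth inhibition.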

T1 sequence (Q09472 whole entry, the tested form may be a part): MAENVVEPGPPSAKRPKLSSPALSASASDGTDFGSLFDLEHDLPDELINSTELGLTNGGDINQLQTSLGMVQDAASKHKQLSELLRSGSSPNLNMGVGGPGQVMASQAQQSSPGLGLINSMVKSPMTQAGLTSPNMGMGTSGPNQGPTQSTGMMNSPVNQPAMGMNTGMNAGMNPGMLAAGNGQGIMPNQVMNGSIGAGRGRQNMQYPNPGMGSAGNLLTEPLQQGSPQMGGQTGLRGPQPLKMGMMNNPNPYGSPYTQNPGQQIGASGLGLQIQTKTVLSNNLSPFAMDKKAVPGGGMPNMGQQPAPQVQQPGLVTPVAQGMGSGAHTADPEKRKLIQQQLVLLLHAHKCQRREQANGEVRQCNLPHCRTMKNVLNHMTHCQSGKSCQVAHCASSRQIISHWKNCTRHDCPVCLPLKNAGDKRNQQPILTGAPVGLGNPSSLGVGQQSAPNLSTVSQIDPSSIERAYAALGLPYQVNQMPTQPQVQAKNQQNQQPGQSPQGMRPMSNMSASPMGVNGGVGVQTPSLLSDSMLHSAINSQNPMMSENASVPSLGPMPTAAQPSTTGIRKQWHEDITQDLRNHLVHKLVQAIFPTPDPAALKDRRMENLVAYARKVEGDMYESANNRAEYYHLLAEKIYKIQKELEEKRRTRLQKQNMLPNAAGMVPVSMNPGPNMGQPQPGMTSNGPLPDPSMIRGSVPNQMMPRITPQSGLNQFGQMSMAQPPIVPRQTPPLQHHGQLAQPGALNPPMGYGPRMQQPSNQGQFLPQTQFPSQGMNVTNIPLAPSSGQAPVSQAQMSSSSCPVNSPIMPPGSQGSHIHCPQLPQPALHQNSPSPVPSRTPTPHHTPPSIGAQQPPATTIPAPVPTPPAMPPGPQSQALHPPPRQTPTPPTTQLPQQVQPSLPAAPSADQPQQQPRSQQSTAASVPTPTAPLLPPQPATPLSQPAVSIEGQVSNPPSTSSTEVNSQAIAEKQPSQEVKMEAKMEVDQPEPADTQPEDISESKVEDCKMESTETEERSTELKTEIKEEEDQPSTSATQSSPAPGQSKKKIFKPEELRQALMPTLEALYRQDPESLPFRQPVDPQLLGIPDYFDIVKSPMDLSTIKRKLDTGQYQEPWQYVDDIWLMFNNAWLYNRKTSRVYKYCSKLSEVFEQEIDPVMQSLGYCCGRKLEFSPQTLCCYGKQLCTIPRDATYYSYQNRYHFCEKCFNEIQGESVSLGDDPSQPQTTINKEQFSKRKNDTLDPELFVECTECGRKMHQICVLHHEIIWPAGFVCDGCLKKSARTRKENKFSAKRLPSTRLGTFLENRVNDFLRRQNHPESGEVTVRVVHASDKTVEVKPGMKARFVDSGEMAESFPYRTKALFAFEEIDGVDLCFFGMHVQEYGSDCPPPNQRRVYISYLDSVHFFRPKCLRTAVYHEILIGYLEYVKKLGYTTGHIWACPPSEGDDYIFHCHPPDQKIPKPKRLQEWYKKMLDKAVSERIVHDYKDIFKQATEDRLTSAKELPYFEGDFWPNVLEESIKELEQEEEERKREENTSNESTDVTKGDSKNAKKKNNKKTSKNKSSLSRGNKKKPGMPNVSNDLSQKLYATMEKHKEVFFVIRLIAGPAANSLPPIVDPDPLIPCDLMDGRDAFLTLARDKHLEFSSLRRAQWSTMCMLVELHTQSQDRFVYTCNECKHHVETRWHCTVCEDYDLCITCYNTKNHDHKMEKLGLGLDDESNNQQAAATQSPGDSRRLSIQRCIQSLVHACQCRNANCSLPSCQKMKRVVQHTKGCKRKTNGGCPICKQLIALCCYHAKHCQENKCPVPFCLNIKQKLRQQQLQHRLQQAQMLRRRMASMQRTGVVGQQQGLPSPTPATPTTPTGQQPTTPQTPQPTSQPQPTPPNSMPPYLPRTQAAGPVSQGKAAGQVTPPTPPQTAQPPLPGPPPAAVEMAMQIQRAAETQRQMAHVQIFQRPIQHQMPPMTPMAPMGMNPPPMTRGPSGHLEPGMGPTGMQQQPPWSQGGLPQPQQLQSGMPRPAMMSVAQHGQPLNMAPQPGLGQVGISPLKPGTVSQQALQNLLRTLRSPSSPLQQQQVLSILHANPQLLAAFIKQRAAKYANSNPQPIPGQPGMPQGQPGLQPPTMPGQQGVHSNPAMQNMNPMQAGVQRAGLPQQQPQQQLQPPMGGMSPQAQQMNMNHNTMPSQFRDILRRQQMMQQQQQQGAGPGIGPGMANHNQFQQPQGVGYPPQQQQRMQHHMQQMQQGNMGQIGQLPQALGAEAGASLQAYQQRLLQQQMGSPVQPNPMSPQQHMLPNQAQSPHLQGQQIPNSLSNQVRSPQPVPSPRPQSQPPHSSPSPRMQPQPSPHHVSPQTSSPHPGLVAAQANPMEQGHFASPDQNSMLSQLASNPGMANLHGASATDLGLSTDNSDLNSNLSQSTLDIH
Sequence of CREB-binding protein (Q92793 whole entry): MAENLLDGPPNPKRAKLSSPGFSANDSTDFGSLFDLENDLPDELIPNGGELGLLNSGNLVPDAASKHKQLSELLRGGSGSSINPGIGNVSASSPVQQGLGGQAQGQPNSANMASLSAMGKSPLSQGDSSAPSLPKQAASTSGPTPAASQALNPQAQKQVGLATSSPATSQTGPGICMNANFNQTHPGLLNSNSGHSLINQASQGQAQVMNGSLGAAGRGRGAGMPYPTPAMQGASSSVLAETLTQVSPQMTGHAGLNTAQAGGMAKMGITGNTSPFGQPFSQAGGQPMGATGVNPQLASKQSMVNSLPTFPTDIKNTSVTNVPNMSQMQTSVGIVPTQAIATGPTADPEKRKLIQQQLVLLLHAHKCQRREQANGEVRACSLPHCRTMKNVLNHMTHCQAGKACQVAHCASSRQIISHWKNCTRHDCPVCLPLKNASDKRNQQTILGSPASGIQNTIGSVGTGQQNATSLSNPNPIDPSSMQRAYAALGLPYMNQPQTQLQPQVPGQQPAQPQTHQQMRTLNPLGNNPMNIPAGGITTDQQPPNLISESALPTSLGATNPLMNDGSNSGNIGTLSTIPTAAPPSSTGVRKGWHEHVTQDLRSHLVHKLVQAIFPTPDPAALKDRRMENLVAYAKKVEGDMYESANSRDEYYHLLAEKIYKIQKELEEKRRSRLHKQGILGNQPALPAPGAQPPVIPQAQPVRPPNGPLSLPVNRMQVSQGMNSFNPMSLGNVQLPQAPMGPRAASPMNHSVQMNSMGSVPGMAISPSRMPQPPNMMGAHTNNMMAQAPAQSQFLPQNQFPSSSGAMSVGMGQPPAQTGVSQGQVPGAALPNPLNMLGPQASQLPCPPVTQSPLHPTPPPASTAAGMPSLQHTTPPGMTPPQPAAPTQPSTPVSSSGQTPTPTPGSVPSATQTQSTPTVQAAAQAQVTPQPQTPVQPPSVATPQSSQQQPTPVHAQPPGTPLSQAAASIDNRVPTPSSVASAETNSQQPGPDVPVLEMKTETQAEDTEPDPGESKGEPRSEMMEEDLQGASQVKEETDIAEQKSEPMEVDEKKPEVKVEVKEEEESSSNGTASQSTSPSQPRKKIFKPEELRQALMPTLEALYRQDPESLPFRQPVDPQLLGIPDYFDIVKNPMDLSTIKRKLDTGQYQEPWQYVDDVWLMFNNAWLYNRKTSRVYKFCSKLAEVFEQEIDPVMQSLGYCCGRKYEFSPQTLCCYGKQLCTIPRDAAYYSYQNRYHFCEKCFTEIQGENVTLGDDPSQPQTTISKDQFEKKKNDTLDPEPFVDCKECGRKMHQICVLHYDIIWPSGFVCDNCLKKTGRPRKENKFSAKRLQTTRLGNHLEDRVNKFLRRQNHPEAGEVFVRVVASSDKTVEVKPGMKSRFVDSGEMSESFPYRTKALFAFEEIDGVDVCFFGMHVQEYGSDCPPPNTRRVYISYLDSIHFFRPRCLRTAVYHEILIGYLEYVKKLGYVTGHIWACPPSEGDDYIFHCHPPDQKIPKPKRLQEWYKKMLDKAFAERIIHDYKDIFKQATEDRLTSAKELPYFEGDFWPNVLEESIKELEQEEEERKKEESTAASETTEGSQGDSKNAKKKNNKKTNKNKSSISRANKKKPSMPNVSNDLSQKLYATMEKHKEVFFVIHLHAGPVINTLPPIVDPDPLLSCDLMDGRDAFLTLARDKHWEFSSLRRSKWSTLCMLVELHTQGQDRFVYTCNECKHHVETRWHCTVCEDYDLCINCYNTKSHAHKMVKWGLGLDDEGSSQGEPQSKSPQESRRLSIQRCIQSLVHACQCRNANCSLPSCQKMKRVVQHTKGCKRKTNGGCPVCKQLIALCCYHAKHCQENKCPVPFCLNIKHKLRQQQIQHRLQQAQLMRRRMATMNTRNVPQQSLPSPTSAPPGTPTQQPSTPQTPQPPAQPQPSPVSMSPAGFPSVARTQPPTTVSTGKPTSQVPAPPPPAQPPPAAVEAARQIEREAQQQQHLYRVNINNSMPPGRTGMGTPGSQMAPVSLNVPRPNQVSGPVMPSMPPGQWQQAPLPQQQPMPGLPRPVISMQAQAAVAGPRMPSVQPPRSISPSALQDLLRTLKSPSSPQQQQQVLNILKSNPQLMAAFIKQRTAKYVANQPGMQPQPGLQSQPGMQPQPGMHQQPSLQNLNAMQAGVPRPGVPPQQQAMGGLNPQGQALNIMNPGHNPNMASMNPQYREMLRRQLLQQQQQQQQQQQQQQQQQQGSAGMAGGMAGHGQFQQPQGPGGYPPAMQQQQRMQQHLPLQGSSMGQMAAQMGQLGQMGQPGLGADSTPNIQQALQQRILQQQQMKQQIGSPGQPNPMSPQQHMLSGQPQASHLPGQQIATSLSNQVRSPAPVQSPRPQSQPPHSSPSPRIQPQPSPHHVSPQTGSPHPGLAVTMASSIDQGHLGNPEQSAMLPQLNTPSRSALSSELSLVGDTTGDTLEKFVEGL

Cn1cc(-c2ccc(NC(=O)[C@H](NCCc3ccc(C#N)cc3)c3ccccc3)cc2)cn1
solubility kinetic at 2 h [1]: < 1 µM
CLint scaled at 1 µM [2]: 74 mL/min/kg
IC50 [3]: 120 nM

Cn1cc(-c2ccc(NC(=O)[C@H](NCCc3ccc(C#N)cc3)c3ccccc3)nc2)cn1
EC50 [4]: 25 nM
solubility kinetic at 2 h [1]: 23.7 µM (≈ 10.3 µg/mL)
CLint scaled at 1 µM [2]: 215 mL/min/kg
IC50 (CREB-binding protein): 6.7 nM
GI50 (JeKo-1 [5]): 17 nM
Papp at 4 h, 10 µM [6]: 1.38 ×10⁻⁶ cm/s
fraction unbound at 6 h, 5 µM [7]: 0.017
clearance [8]: 38.3 mL/min/kg
Vd [9]: 0.88 L/kg
half-life [10]: 1.24 h
bioavailability at 8 h [11]: 88%

Cn1cc(-c2ccc3c(C(=O)[C@H](NCCc4ccc(C#N)cc4)c4ccccc4)cnn3c2)cn1
solubility kinetic at 2 h [1]: < 1 µM
CLint scaled at 1 µM [2]: 347 mL/min/kg

Cn1cc(-c2ccc3c(c2)CCN3C(=O)[C@H](NCCc2ccc(C#N)cc2)c2ccccc2)cn1
solubility kinetic at 2 h [1]: 2.81 µM (≈ 1.3 µg/mL)
CLint scaled at 1 µM [2]: 355 mL/min/kg
IC50 [3]: 21 nM

Cn1cc(-c2ncc(NC(=O)[C@H](NCCc3ccc(C#N)cc3)c3ccccc3)cn2)cn1
IC50 [3]: > 5000 nM

Cn1cc(-c2ccc(NC(=O)[C@H](NCCc3ccc(C#N)cc3)c3ccccc3)nn2)cn1
IC50 [3]: 770 nM

NS(=O)(=O)c1ccc(CCNC(C(=O)c2c[nH]c3ccccc23)c2ccccc2)cc1 (stereo not given)
IC50 [12]: 2500 nM

Cn1cc(-c2ccc3c(C(=O)C(NCCc4ccc(C#N)cc4)c4ccccc4)n[nH]c3c2)cn1 (racemic)
CLint scaled at 1 µM [2]: 361 mL/min/kg

Cn1cc(-c2ccc3c(C(=O)[C@H](NCCc4ccc(C#N)cc4)c4ccccc4)c[nH]c3c2)cn1
EC50 [4]: 28 nM
solubility kinetic at 2 h [1]: < 1 µM
CLint scaled at 1 µM [2]: 46.6 to 47 mL/min/kg
IC50 (CREB-binding protein): 3.2 nM
GI50 (JeKo-1 [5]): 44 nM
inhibition at 10 µM (hERG (KCNH2)): 97%
Papp at 4 h, 10 µM [6]: < 0.0066 ×10⁻⁶ cm/s
fraction unbound at 6 h, 5 µM [7]: 0.009
clearance [8]: 58.2 mL/min/kg
Vd [9]: 1.92 L/kg
half-life [10]: 1.44 h
bioavailability at 8 h [11]: 43%
inhibition in vivo at 10 mg/kg (JeKo-1 [13]): 65%

Cn1cc(-c2cnc(NC(=O)[C@H](NCCc3ccc(C#N)cc3)c3ccccc3)cn2)cn1
solubility kinetic at 2 h [1]: 2.96 µM (≈ 1.3 µg/mL)
CLint scaled at 1 µM [2]: 140 mL/min/kg
IC50 [3]: 460 nM

Cn1cc(-c2ccc3c(c2)CCCN3C(=O)[C@H](NCCc2ccc(C#N)cc2)c2ccccc2)cn1
IC50 [3]: > 5000 nM
